M1 PAM = positive allosteric modulators of human M1 muscarinic receptor | 360,000 compounds, 0.088% hits | AID 588819 | activation, % at 3 µM | CHO-K1 hM1, Fluo-8 calcium fluorescence, ACh EC20; 0% = ACh EC20, 100% = maximal ACh | P11229; in the data active = activation above about 19%, passing the limit was not always enough
CHRM1 antagonist = blocks human M1 muscarinic receptor; P11229; CHO-K1 hM1, Fluo-8 calcium fluorescence, ACh EC80 antagonist; inhibition, % at 3 µM; 360,000 compounds, 1.3% hits; AID 588852;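 active = percent inhibition above its own plate's cutoff, namely the mean of that plate's compound wells plus 3 SD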;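 note: peak over basal fluorescence ratio during 140 s after agonist addition; 0% = ACh EC80 plus DMSO and 100% = DMSO alone without agonist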
TAAR1 agonist = human TAAR1 agonism; CHO RD-HGA16 TAAR1, Fluo-8 calcium fluorescence; vehicle wells 0%, saturating PEA agonist 100%; AID 624467; activation, % at 3 µM; Q96RJ0; 360,000 compounds, 0.99% hits;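 active = activation above the mean activation of all test compounds in the run plus 3 SD, cut at about 38% in these data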
Target sequence (Q96RJ0 whole entry, looked up): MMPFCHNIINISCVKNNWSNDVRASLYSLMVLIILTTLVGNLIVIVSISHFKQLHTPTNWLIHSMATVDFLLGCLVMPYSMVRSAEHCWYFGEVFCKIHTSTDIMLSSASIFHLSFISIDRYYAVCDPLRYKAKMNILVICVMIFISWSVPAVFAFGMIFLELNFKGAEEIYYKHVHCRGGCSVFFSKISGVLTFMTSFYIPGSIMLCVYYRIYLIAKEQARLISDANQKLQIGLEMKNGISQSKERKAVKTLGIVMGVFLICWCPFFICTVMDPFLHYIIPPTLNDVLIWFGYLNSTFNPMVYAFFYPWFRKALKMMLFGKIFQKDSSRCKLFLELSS
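Assay system – CHO-derived RD-HGA16 cells with stable Gα16 and human TAAR1 · Compound dosing – one-point dosing at 3 µM (nominal) · Incubation – 17-24 h seeding, 75 min 37 °C dye, 30 min RT · Measured by – kinetic Fluo-8 calcium fluorescence · Control set – DMSO vehicle as 0%, PEA at EC100 as 100% · Repeats – single well for each compound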
TAAR1 antagonist = antagonists of human TAAR1 | Q96RJ0 | CHO RD-HGA16 TAAR1, Fluo-8 calcium fluorescence, antagonist | AID 624466 | 360,000 compounds, 1.5% hits | inhibition, % at 3 µM;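 active = inhibition above a per-plate cutoff, the mean inhibition of test compounds on that plate plus 3 SD, cut at about 49% in these data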;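 note: 0% = DMSO plus EC80 beta-PEA response and 100% = DMSO alone without agonist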
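Test system – hTAAR1-expressing CHO RD-HGA16 cells, Gα16-coupled · Reagent – β-PEA at EC80 concentration, post-compound challenge · Compound dosing – 3 µM, single point · Timing – 140 s kinetic read after compound, 140 s after agonist · Detection – Fluo-8 intracellular calcium dye fluorescence, real-time kinetic reads · Control set – DMSO and EC80 PEA controls · Repeats – n of 1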
CHRM1 agonist = activates human CHRM1 receptor; AID 588814; P11229; 360,000 compounds, 0.33% hits; CHO-K1 hM1, Fluo-8 calcium fluorescence, agonist mode; 0% DMSO, 100% acetylcholine EC100; activation, % at 3 µM;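 active = activation above the run's mean compound activation plus 3 SD, cut at about 16% in these data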;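 note: peak over basal fluorescence ratio within a 140 s kinetic read after compound addition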
* marks the source's active call; other numbers are inactive results; x = not tested or not shown. Most compounds without a hit are left out; they make up all but 3.4% or so of the library.

SMILES	M1 PAM	CHRM1 antagonist	TAAR1 agonist	TAAR1 antagonist	CHRM1 agonist
CCOc1ccc(-c2c(C(=O)N/N=C/c3ccncc3)nnn2-c2nonc2N)cc1	-4	20	13	-29	-2
COC(=O)NC1c2ccccc2Oc2ccccc21	1	4	0	9	-6
CCOC(=O)[C@]12Cc3c(cc(OC)c(OC)c3OC)[C@H]1N(Cc1ccccc1)C(=O)c1cc(OC)ccc12	x	x	-1	-6	x
CCOc1ccc(-n2c(-c3ccc(OC)cc3)c[n+]3c2CCCCC3)cc1	-11	17	1	18	-10
CCn1c(N2CCN(S(=O)(=O)c3ccc(Cl)cc3)CC2)nc2ccccc21	-7	4	20	72*	-4
COc1ccc(-c2csc(NC(=O)CCS(=O)(=O)c3ccccc3)n2)c(OC)c1	-7	6	12	55*	1
CC1CCN(C(=O)CCC(=O)Nc2ccc([N+](=O)[O-])cc2)CC1	12	-4	0	-24	-1
COc1ncnc2c1ncn2CCCN1CCN(Cc2cccc3ccccc23)CC1	-7	-2	3	-25	-5
Clc1ccc(C2[C@H]3CN(CC4CCCCC4)[C@H](c4ccccc4)C34CC2(c2ccccc2)C4)cn1 (stereo partly specified)	14	-4	0	-1	-1
FC(F)(F)c1ccc(Cl)c(CN2CCN(c3ncc(Cc4ccccc4)cn3)CC2)c1	x	x	-1	-29	x
Cc1cc2c(cc1C)-n1nnnc1C(N(C)Cc1ccccc1)C(=O)N2 (stereo unspecified)	x	x	4	-1	x
CC(C)(C)c1ccc(C(=O)Nc2cccc(-n3cnnn3)c2)cc1	-16	22	6	58*	-3
COc1ccccc1-c1cccc(-c2nc(C(=O)N3CCCCC3)cc3c2[C@H](CCO)N(S(=O)C(C)(C)C)C3)c1 (stereo partly specified)	-11	23	15	58*	-4
COC(=O)C1=CN(c2ccc(OC)cc2)C(N)=C(C#N)C1c1ccc(OC)cc1 (stereo unspecified)	x	x	2	8	x
COC(=O)[C@]12C[C@H](CC(=O)NCCc3ccccc3OC)C(=O)N(Cc3ccc4c(c3)OCO4)C1=C[C@H](C(C)(C)C)O[C@@H]2C	x	x	15	2	x
COc1ccccc1CNC(=O)COc1cc(O)c2c(c1)OC(C)(C)CC2=O	0	-1	0	-9	-7
COc1ccc(CN(C(=O)CSc2nnc(-c3ccc(F)cc3)o2)c2ccc(F)cc2)cc1	6	-14	0	-34	-5
CCN1CCCC1CNC(=O)c1ccc(Sc2ccc(F)cc2)c([N+](=O)[O-])c1 (stereo unspecified)	-26	100*	7	-17	-7
CC1=C(C(=O)N(C(C)C)C(C)C)CC(CC(=O)NC(c2ccccc2)c2ccccc2)C(=O)N1CCC1=CCCCC1 (stereo unspecified)	-1	-19	-2	-14	-6
OC(CNCCc1ccc(Cl)cc1)COc1ccc2ccccc2c1 (stereo unspecified)	4	-2	42*	13	2
COC(=O)c1ccc(C2C(C(C)=O)=C(C)Nc3ncnn32)cc1 (stereo unspecified)	-32	102*	1	-29	-11
COC(=O)C1=C(C)N(Cc2ccccc2C(F)(F)F)C(=NCc2cc(OC)c(OC)c(OC)c2)NC1CCc1ccccc1 (stereo unspecified)	x	x	18	6	x
Cc1ccc(S(=O)(=O)N2CC3(O)CN(C(=O)OC(C)C)N(C(=O)OC(C)C)CC3(OC(=O)NCc3ccccc3)C2)cc1 (stereo unspecified)	-10	21	9	60*	-3
Cc1ccc(NC(=O)COC(=O)Cc2ccc(Br)cc2)cc1S(=O)(=O)N1CCOCC1	-16	35*	10	24	-1
COc1ccc2c(c1)OC[C@H]1[C@H]2N2C(=O)c3cc(F)ccc3NC(=O)[C@@]2(C)[C@H]1c1ccccc1	-30	83*	-1	7	-7
COc1ccc2[nH]c3c4c(ccc3c2c1)C(=O)C=CC4=O	16	-20	44*	77*	-3
COCCCn1c(SCCc2ccccc2)nc2cc(OC)c(OC)cc2c1=N	-16	29	11	56*	-3
OCc1cccc(-c2cnc3c(Nc4cccc(OC(F)(F)C(F)F)c4)nccn23)c1	-5	7	5	60*	1
CCOC(=O)Cc1csc(NC(=O)c2ccc(F)cc2)n1	3	1	1	14	0

Screens from PubChem.
